The source of these data is ChEMBL document CHEMBL1126560, “Endothelin-1 analogues substituted at both position 18 and 19: highly potent endothelin antagonists with no selectivity for either receptor subtype ETA or ETB” (J Med Chem, 1993).

The species named for one test is Mus musculus. The experiment in a line: Compound induced increase in cystolic free ca+2 concentration in murine peritoneal macrophages was measured. Type of test: functional. An outline of the steps: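 Murine peritoneal macrophages from male ICR mice given ip 10% protease peptone 3 days before, adhered 1.5 h at 37 °C, fura-2 AM loaded (4 μM, 24 °C, 1.5 h). Fura-2 fluorescence ratio (340/380 nm excitation, 505 nm emission) at 37 °C. Compound at 100 nM; rise expressed as % of 100 nM ET-1 response.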

Test [1] concerns the target T1, Endothelin receptor type B (Bos taurus, UniProt P28088).
T1 sequence (P28088 whole entry): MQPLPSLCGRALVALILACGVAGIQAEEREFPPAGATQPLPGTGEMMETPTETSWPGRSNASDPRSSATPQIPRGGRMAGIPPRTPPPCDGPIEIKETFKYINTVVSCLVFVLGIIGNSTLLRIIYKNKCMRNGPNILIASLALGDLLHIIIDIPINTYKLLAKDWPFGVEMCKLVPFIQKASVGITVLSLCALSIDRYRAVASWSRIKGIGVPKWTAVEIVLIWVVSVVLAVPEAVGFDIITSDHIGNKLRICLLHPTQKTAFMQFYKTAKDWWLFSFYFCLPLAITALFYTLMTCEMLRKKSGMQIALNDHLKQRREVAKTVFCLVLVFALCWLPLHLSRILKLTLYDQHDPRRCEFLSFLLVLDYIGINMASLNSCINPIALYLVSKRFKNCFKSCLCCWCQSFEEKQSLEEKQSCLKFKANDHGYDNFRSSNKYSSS
The experiment in a line: Tested for the competitive binding versus [125I]- ET-1 determined in bovine cerebrum membrane for Endothelin B receptor. The test is classed as cell membranes. In short, it runs like this:
(§1)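 Membranes (porcine cardiac ventricle at 12 μg/mL for ETA; bovine cerebrum at 150 μg/mL for ETB) in pH 7.2 Tris/EGTA/Mg acetate/0.1% BSA buffer with protease inhibitors. Incubated with 100 pM [125I]ET-1 and varied compound for 1 h at 25 °C, then filtered and counted by gamma counter. IC50 given as mean ± SEM of ≥3 determinations.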

A further test has as its target T2, Endothelin-1 receptor (Sus scrofa, UniProt Q29010).
T2 sequence (Q29010 whole entry): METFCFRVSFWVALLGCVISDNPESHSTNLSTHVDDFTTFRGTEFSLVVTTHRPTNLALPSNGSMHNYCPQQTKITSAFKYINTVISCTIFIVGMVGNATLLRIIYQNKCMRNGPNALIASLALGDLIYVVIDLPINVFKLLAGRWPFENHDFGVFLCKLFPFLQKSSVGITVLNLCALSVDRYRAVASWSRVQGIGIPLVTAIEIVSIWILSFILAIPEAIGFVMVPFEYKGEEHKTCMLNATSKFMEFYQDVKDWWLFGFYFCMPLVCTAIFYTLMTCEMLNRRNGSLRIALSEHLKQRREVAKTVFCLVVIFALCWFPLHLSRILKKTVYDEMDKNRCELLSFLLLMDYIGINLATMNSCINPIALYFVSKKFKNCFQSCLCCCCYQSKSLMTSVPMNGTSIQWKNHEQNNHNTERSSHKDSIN
The experiment in a line: Tested for the competitive binding versus [125I]- ET-1 determined in porcine cardiac ventricular membrane for Endothelin A receptor. In short, it runs like this:
as §1

Test [2] has as its target T3, Endothelin-1 receptor (Sus scrofa) (UniProt Q29010).
T3 sequence (whole entry): T2 sequence (Q29010 whole entry)
The experiment in a line: Endothelin A receptor agonist activity as maximum vasoconstriction in porcine coronary artery. The test is classed as functional, tissue-based. In short, it runs like this:
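Porcine right coronary artery, endothelium-denuded helical strips in Krebs-Henseleit, 37 °C, isometric tension. Compound applied cumulatively, up to 1 μM. Maximal contraction expressed as % of 60 mM KCl-induced tension; n in parentheses.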

With `CC[C@H](C)[C@H](NC(=O)[C@H](CC(C)C)NC(=O)[C@@H](NC(=O)[C@H](CC(C)C)NC(=O)[C@H](Cc1c[nH]cn1)NC(=O)[C@@H]1CSSC[C@H](N)C(=O)N[C@@H](CO)C(=O)N[C@H]2CSSC[C@H](NC(=O)[C@H](CCC(=O)O)NC(=O)[C@H](CCCCN)NC(=O)[C@H](CC(=O)O)NC(=O)[C@H](CCSC)NC(=O)[C@H](CC(C)C)NC(=O)[C@H](CO)NC(=O)[C@H](CO)NC2=O)C(=O)N[C@@H](C(C)C)C(=O)N[C@@H](Cc2ccc(O)cc2)C(=O)N[C@@H](Cc2ccccc2)C(=O)N1)[C@@H](C)O)C(=O)N[C@@H](Cc1c[nH]c2ccccc12)C(=O)O`, the “[Ca2+] increase” value in the test filed under Mus musculus is on record as 28.
For `CC[C@H](C)[C@H](NC(=O)[C@H](CC(C)(C)C)NC(=O)[C@@H](NC(=O)[C@H](CC(C)C)NC(=O)[C@H](Cc1c[nH]cn1)NC(=O)[C@@H]1CSSC[C@H](N)C(=O)N[C@@H](CO)C(=O)N[C@H]2CSSC[C@H](NC(=O)[C@H](CCC(=O)O)NC(=O)[C@H](CCCCN)NC(=O)[C@H](CC(=O)O)NC(=O)[C@H](CCSC)NC(=O)[C@H](CC(C)C)NC(=O)[C@H](CO)NC(=O)[C@H](CO)NC2=O)C(=O)N[C@@H](C(C)C)C(=O)N[C@@H](Cc2ccc(O)cc2)C(=O)N[C@@H](Cc2ccccc2)C(=O)N1)[C@@H](C)O)C(=O)N[C@@H](Cc1c[nH]c2ccccc12)C(=O)O`, the “[Ca2+] increase” value in the test filed under Mus musculus was determined as 0.
For orientation: IC50 means the concentration that gives 50% inhibition. Read a high IC50 as lower potency. As to `CC[C@H](C)[C@H](NC(=O)[C@H](CC(=O)O)NC(=O)[C@H](CC(C)C)NC(=O)[C@H](Cc1cnc[nH]1)NC(=O)[C@@H]1CSSC[C@H](NC(=O)[C@H](CCC(=O)O)NC(=O)[C@H](CCCCN)NC(=O)[C@H](CC(=O)O)NC(=O)[C@H](CCSC)NC(=O)[C@H](CC(C)C)NC(=O)[C@H](CO)NC(=O)[C@H](CO)NC(=O)[C@@H]2CSSC[C@H](N)C(=O)N[C@@H](CO)C(=O)N2)C(=O)N[C@@H](C(C)C)C(=O)N[C@@H](Cc2ccc(O)cc2)C(=O)N[C@@H](Cc2ccccc2)C(=O)N1)C(=O)N[C@H](C(=O)N[C@@H](Cc1c[nH]c2ccccc12)C(=O)O)[C@@H](C)CC`, the values for the IC50 (in test [1]; at Endothelin-1 receptor) were 0.093 nM and 5.9 nM, respectively.
Turning to `CC[C@H](C)[C@H](NC(=O)[C@H](CC(=O)O)NC(=O)[C@H](CC(C)C)NC(=O)[C@H](Cc1c[nH]cn1)NC(=O)[C@@H]1CSSC[C@H](NC(=O)[C@H](CCC(=O)O)NC(=O)[C@H](CCCCN)NC(=O)[C@H](CC(=O)O)NC(=O)[C@H](CCSC)NC(=O)[C@H](CC(C)C)NC(=O)[C@H](CO)NC(=O)[C@H](CO)NC(=O)[C@@H]2CSSC[C@H](N)C(=O)N[C@@H](CO)C(=O)N2)C(=O)N[C@@H](C(C)C)C(=O)N[C@@H](Cc2ccc(O)cc2)C(=O)N[C@@H](Cc2ccccc2)C(=O)N1)C(=O)N[C@H](C(=O)N[C@@H](Cc1c[nH]c2ccccc12)C(=O)O)[C@@H](C)CC`, in the test filed under Mus musculus, the “[Ca2+] increase” value is listed as 100.
For the molecule `CC[C@H](C)[C@H](NC(=O)[C@@H](NC(=O)[C@H](CC(C)C)NC(=O)[C@H](Cc1c[nH]cn1)NC(=O)[C@@H]1CSSC[C@H](N)C(=O)N[C@@H](CO)C(=O)N[C@H]2CSSC[C@H](NC(=O)[C@H](CCC(=O)O)NC(=O)[C@H](CCCCN)NC(=O)[C@H](CC(=O)O)NC(=O)[C@H](CCSC)NC(=O)[C@H](CC(C)C)NC(=O)[C@H](CO)NC(=O)[C@H](CO)NC2=O)C(=O)N[C@@H](C(C)C)C(=O)N[C@@H](Cc2ccc(O)cc2)C(=O)N[C@@H](Cc2ccccc2)C(=O)N1)[C@@H](C)O)C(=O)N[C@H](C(=O)N[C@@H](Cc1c[nH]c2ccccc12)C(=O)O)[C@@H](C)CC`, the IC50 was found to be 0.33 nM in test [1] and 0.19 nM on Endothelin-1 receptor.
`CC[C@H](C)[C@H](NC(=O)[C@H](CC(C)C)NC(=O)[C@H](CC(=O)O)NC(=O)[C@H](CC(C)C)NC(=O)[C@H](Cc1c[nH]cn1)NC(=O)[C@@H]1CSSC[C@H](N)C(=O)N[C@@H](CO)C(=O)N[C@H]2CSSC[C@H](NC(=O)[C@H](CCC(=O)O)NC(=O)[C@H](CCCCN)NC(=O)[C@H](CC(=O)O)NC(=O)[C@H](CCSC)NC(=O)[C@H](CC(C)C)NC(=O)[C@H](CO)NC(=O)[C@H](CO)NC2=O)C(=O)N[C@@H](C(C)C)C(=O)N[C@@H](Cc2ccc(O)cc2)C(=O)N[C@@H](Cc2ccccc2)C(=O)N1)C(=O)N[C@@H](Cc1c[nH]c2ccccc12)C(=O)O`: the IC50 in test [1] was 0.17 nM; at Endothelin-1 receptor, 0.75 nM.
As to `CC[C@H](C)[C@H](NC(=O)[C@H](CC1CCCCC1)NC(=O)[C@@H](NC(=O)[C@H](CC(C)C)NC(=O)[C@H](Cc1c[nH]cn1)NC(=O)[C@@H]1CSSC[C@H](N)C(=O)N[C@@H](CO)C(=O)N[C@H]2CSSC[C@H](NC(=O)[C@H](CCC(=O)O)NC(=O)[C@H](CCCCN)NC(=O)[C@H](CC(=O)O)NC(=O)[C@H](CCSC)NC(=O)[C@H](CC(C)C)NC(=O)[C@H](CO)NC(=O)[C@H](CO)NC2=O)C(=O)N[C@@H](C(C)C)C(=O)N[C@@H](Cc2ccc(O)cc2)C(=O)N[C@@H](Cc2ccccc2)C(=O)N1)[C@@H](C)O)C(=O)N[C@@H](Cc1c[nH]c2ccccc12)C(=O)O`, the “[Ca2+] increase” value in the test filed under Mus musculus is reported as 10.
In the case of `CC[C@H](C)[C@H](NC(=O)[C@H](CC(C)C)NC(=O)[C@H](CC(C)C)NC(=O)[C@H](Cc1c[nH]cn1)NC(=O)[C@@H]1CSSC[C@@H](N)C(=O)N[C@@H](CO)C(=O)N[C@@H]2CSSC[C@@H](NC(=O)[C@H](CCC(=O)O)NC(=O)[C@@H](CCCCN)NC(=O)[C@H](CC(=O)O)NC(=O)[C@@H](CCSC)NC(=O)[C@H](CC(C)C)NC(=O)[C@@H](CO)NC(=O)[C@H](CO)NC2=O)C(=O)N[C@@H](C(C)C)C(=O)N[C@H](Cc2ccc(O)cc2)C(=O)N[C@@H](Cc2ccccc2)C(=O)N1)C(=O)N[C@H](C(=O)N[C@@H](Cc1c[nH]c2ccccc12)C(=O)O)[C@@H](C)CC`, the Max vasoconstriction in test [2] was found to be 0.
With `CC[C@H](C)[C@H](NC(=O)[C@H](CC(C)C)NC(=O)[C@H](CC(=O)O)NC(=O)[C@H](CC(C)C)NC(=O)[C@H](Cc1c[nH]cn1)NC(=O)[C@@H]1CSSC[C@@H](N)C(=O)N[C@@H](CO)C(=O)N[C@@H]2CSSC[C@@H](NC(=O)[C@H](CCC(=O)O)NC(=O)[C@@H](CCCCN)NC(=O)[C@H](CC(=O)O)NC(=O)[C@@H](CCSC)NC(=O)[C@H](CC(C)C)NC(=O)[C@@H](CO)NC(=O)[C@H](CO)NC2=O)C(=O)N[C@@H](C(C)C)C(=O)N[C@H](Cc2ccc(O)cc2)C(=O)N[C@@H](Cc2ccccc2)C(=O)N1)C(=O)N[C@@H](Cc1c[nH]c2ccccc12)C(=O)O`, in test [2], the Max vasoconstriction was 73.
In the case of `CC[C@H](C)[C@H](NC(=O)[C@H](CC(=O)O)NC(=O)[C@H](CC(C)C)NC(=O)[C@H](Cc1c[nH]cn1)NC(=O)[C@@H]1CSSC[C@@H](NC(=O)[C@H](CCC(=O)O)NC(=O)[C@@H](CCCCN)NC(=O)[C@H](CC(=O)O)NC(=O)[C@@H](CCSC)NC(=O)[C@H](CC(C)C)NC(=O)[C@@H](CO)NC(=O)[C@H](CO)NC(=O)[C@H]2CSSC[C@@H](N)C(=O)N[C@@H](CO)C(=O)N2)C(=O)N[C@@H](C(C)C)C(=O)N[C@H](Cc2ccc(O)cc2)C(=O)N[C@@H](Cc2ccccc2)C(=O)N1)C(=O)N[C@H](C(=O)N[C@@H](Cc1c[nH]c2ccccc12)C(=O)O)[C@@H](C)CC`, the Max vasoconstriction in test [2] was greater than 80.
The same measure, in the same setting: to `CC[C@H](C)[C@H](NC(=O)[C@@H](NC(=O)[C@@H](NC(=O)[C@H](CC(C)C)NC(=O)[C@H](Cc1c[nH]cn1)NC(=O)[C@@H]1CSSC[C@@H](N)C(=O)N[C@@H](CO)C(=O)N[C@@H]2CSSC[C@@H](NC(=O)[C@H](CCC(=O)O)NC(=O)[C@@H](CCCCN)NC(=O)[C@H](CC(=O)O)NC(=O)[C@@H](CCSC)NC(=O)[C@H](CC(C)C)NC(=O)[C@@H](CO)NC(=O)[C@H](CO)NC2=O)C(=O)N[C@@H](C(C)C)C(=O)N[C@H](Cc2ccc(O)cc2)C(=O)N[C@@H](Cc2ccccc2)C(=O)N1)[C@@H](C)O)C(C)C)C(=O)N[C@@H](Cc1c[nH]c2ccccc12)C(=O)O` belongs 128.
